Laboratory results from ChEMBL document CHEMBL1128592, “Phenethylthiazolethiourea (PETT) compounds, a new class of HIV-1 reverse transcriptase inhibitors. 1. Synthesis and basic structure-activity relationship studies of PETT analogs” (J Med Chem, 1995).

What was measured:
[1] = molecular target: Human immunodeficiency virus type 1 reverse transcriptase (Human immunodeficiency virus 1, UniProt Q72547); assay: Inhibition of HIV-1 reverse transcriptase using rCdG as template and dGTP as substrate
[2] = Concentration which reduced the viability of the uninfected MT-4 cells to 50% compared to untreated control cells; details: MT4
[3] = molecular target: Human immunodeficiency virus type 1 reverse transcriptase (Human immunodeficiency virus 1) (UniProt Q72547); assay: Concentration which reduced the cytopathic effect of HIV-1 in MT-4 infected cells; assay type: functional, cell-based
Method in brief: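 MT4 cells at 2 × 10⁵ cells/mL in RPMI 1640 with 10% FCS, penicillin and streptomycin (2 × 10⁴ cells/well). Compounds added from DMSO stocks diluted in medium (final DMSO ≤1%), then HIV-1 IIIB at 10 TCID₅₀/well. After 6 days in CO₂, surviving cells read by XTT. ED₅₀ is the concentration reducing virus cytopathic effect, mean of at least two experiments.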

SMILES | IC50 [1] [nM] | CD50 [2] [µM] | ED50 [3] [nM]
Cc1ccc(NC(=S)NCCc2c(F)cccc2F)nc1 | 3 | > 325 | 10
S=C(NCCc1ccccc1)Nc1ncc(Cl)s1 | 2400 | 15 | 2700
CC(C)=CCN1Cc2cc(Cl)cc3[nH]c(=S)n(c23)C[C@@H]1C | 200 |  | 250
S=C(NCCc1ccccc1)Nc1cnccn1 | 3900 | > 390 | > 10000
O=[N+]([O-])c1ccccc1CCNC(=S)Nc1nccs1 | 150 | 123 | 1100
COc1ccc(Br)cc1CCNC(=S)Nc1nccs1 | 30 | 94 | 50
Fc1cccc(F)c1CCNC(=S)Nc1ccc(Br)cn1 | 1 |  | 
Cc1csc(NC(=S)NCCc2ccccc2)n1 | 100 | > 360 | 400
S=C(NCCc1ccccc1)Nc1ccccn1 | 20 |  | 200
Fc1cccc(F)c1CC/N=C(\S)Nc1ccc(Br)cn1 |  | 67 | 10
CN(/C(S)=N/CCc1ccccc1)c1nccs1 | 1500 | 65 | 10000
COc1ccccc1CCNC(=S)Nc1nccs1 | 40 | 102 | 400
S=C(NCCc1ccccc1)Nc1nc2ccccc2s1 | 200 |  | 1100
S=C(NCCCc1ccccc1)Nc1nccs1 | 4500 | > 360 | > 10000
Fc1ccc(CCNC(=S)Nc2nccs2)cc1 | 1000 | 78 | 3300
Fc1cccc(Cl)c1CCNC(=S)Nc1nccs1 | 6 | 111 | 50
CC(C)Oc1cccc(CCNC(=S)Nc2nccs2)c1 | 400 | 16 | 400
CCOC(=O)c1csc(NC(=S)NCCc2ccccc2)n1 | 200 | 60 | 500
S=C(NCCc1ccco1)Nc1nccs1 | 650 | 89 | 5200
S=C(NCCc1ccccc1)Nc1ncccc1Br | > 10000 | 297 | > 10000
S=C(NCCc1ccccn1)Nc1ccc(Br)cn1 |  |  | 20
Fc1cccc(F)c1CCNC(=S)Nc1nccs1 | 10 | 33 | 20
FC(F)(F)c1csc(NC(=S)NCCc2ccccc2)n1 | 550 | 9 | 500

SMILES | IC50 [1] [nM] | CD50 [2] [µM] | ED50 [3] [nM]
COc1ccc(CCNC(=S)Nc2nccs2)cc1 | 350 | 68 | 5500
CCc1csc(NC(=S)NCCc2c(F)cccc2F)n1 | 5.5 | > 305 | 80
CCCOc1cccc(CCNC(=S)Nc2nccs2)c1 | 200 | 75 | 2200
Cc1ccc(NC(=S)NCCc2ccccn2)nc1 | 50 | 73 | 300
CCc1cc(NCc2nc3c(Cl)ccc(Cl)c3o2)c(O)nc1C [L-697661] | 100 | 114 | 65
COc1cccc(F)c1CCNC(=S)Nc1nccs1 | 10 | 51 | 300
CC(CNC(=S)Nc1nccs1)c1ccccc1 (centres undefined) | 450 |  | 
S=C(NCc1ccccc1)Nc1nccs1 | 1200 | 120 | > 10000
COc1ccc(OC)c(CCNC(=S)Nc2nccs2)c1 | 200 | 86 | 400
CCOc1cccc(F)c1CCNC(=S)Nc1nccs1 | 10 | 37 | 200
Cc1ccccc1CCNC(=S)Nc1nccs1 | 80 | 72 | 950
Cc1ccc(NC(=S)NCCc2ccccc2)nc1 | 30 |  | 150
CCCc1csc(NC(=S)NCCc2ccccc2)n1 | 350 | > 330 | 1600
O=C(O)c1csc(/N=C(\S)NCCc2ccccc2)n1 | > 10000 | > 325 | > 10000
CCOc1cccc(F)c1CCNC(=S)Nc1ccc(C)cn1 | 4.5 | 60 | 200
CCc1csc(NC(=S)NCCc2ccccc2)n1 | 600 | > 340 | 700
Fc1ccccc1CCNC(=S)Nc1nccs1 | 60 | 75 | 100
S=C(NCCc1ccncc1)Nc1nccs1 | > 10000 | 113 | > 10000
O=C(NCCc1ccccc1)Nc1nccs1 | > 10000 | 113 | > 10000
CC(C/N=C(\S)Nc1nccs1)c1ccccc1 (centres undefined) |  | 108 | 1200
CCOc1cccc(CCNC(=S)Nc2nccs2)c1 | 60 | 91 | 150
N#Cc1csc(NC(=S)NCCc2ccccc2)n1 | 200 |  | 200
S=C(NCCc1cccnc1)Nc1nccs1 | > 10000 | 83 | 6400

SMILES | IC50 [1] [nM] | CD50 [2] [µM] | ED50 [3] [nM]
[N-]=[N+]=Nc1ccccc1CC/N=C(\S)Nc1nccs1 |  | 92 | 100
Cc1cn([C@H]2C[C@H](N=[N+]=[N-])[C@@H](CO)O2)c(=O)[nH]c1=O |  |  | 7
CCCCc1csc(NC(=S)NCCc2ccccc2)n1 | 2500 | 313 | 1300
Oc1ccccc1CCNC(=S)Nc1nccs1 | 1100 | 100 | 4000
N#Cc1csc(NC(=S)NCCc2c(F)cccc2F)n1 | 6 | 10 | 30
S=C(NCCc1ccccc1)Nc1nncs1 | 1900 |  | 5300
Cn1cccc1CC/N=C(\S)Nc1nccs1 | 1900 | 143 | > 10000
S=C(NCCc1ccccn1)Nc1nccs1 | 200 | 76 | 1300
S=C(NCCc1ccccc1)Nc1cc[nH]n1 | > 10000 | 122 | > 10000
Cc1ccnc2c1NC(=O)c1cccnc1N2C1CC1 |  |  | 150
COc1cccc(CCNC(=S)Nc2nccs2)c1 | 150 | 143 | 600
CN(CCc1ccccc1)/C(S)=N\c1nccs1 | > 10000 | 29 | > 10000
S=C(NCCc1cccc(Oc2ccccc2)c1)Nc1nccs1 | 1100 | 14 | 2800
S=C(NCCc1ccccc1Cl)Nc1nccs1 | 600 | 100 | 400
S=C(NCCc1ccccc1)Nc1ccc(Br)cn1 | 15 |  | 50
Fc1cccc(CCNC(=S)Nc2nccs2)c1 | 150 | 78 | 250
CCOc1cccc(F)c1CCNC(=S)Nc1ccc(Br)cn1 | 6 | 50 | 20
CC(Cc1ccccc1)/N=C(\S)Nc1nccs1 (centres undefined) | > 10000 | 87 | > 10000
COc1cccc(OC)c1CCNC(=S)Nc1nccs1 | 90 | 37 | 90
S=C(NCCc1ccccc1)Nc1nccs1 | 900 |  | 1300
CCCCCCOc1cccc(CC/N=C(\S)Nc2nccs2)c1 | > 10000 | 8 | > 10000
CC(C)c1csc(NC(=S)NCCc2ccccc2)n1 | 200 | > 330 | 1300
[N-]=[N+]=Nc1ccccc1CCNC(=S)Nc1nccs1 | 30 |  | 
